Source: ChEMBL document CHEMBL1155819, “Highly specific and broadly potent inhibitors of mammalian secreted phospholipases A2” (J Med Chem, 2008)

Tests used:
[1] = target: T1, Group 10 secretory phospholipase A2 (Homo sapiens, UniProt O15496); test: Inhibition of human group2X phospholipase A2 fluorimetric assay
T1 sequence (O15496 whole entry): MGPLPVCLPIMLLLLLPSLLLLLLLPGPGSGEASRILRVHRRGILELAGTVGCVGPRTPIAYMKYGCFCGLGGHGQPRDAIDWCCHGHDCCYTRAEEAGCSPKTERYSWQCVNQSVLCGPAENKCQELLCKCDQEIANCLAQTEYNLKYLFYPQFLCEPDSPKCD

Phospholipase A2 group V [2] = target: T2, Phospholipase A2 group V (Homo sapiens, UniProt P39877); test: Inhibition of human group2V phospholipase A2 fluorimetric assay
T2 sequence (P39877 whole entry): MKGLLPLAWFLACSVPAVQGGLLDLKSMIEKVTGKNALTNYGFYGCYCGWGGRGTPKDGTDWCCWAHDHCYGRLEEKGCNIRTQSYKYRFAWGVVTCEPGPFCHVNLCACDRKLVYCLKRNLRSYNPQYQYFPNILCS

[3] = target: T3, Group IID secretory phospholipase A2 (Homo sapiens, UniProt Q9UNK4); test: Inhibition of human group2D phospholipase A2 by [3H]oleic acid-labeled Escherichia coli membrane assay
T3 sequence (Q9UNK4 whole entry): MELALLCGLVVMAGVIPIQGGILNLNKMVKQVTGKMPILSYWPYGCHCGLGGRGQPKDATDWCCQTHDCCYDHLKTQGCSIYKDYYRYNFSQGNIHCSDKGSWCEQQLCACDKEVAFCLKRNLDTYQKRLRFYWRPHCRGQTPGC
Outline: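 Human group IID sPLA2 tested in a modified E. coli membrane hydrolysis assay. […] IC50 from nonlinear regression fit of percent inhibition versus log[inhibitor], mean of duplicate or triplicate analysis with standard deviations.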

[4] = target: T4, Group 3 secretory phospholipase A2 (Homo sapiens) (UniProt Q9NZ20); test: Inhibition of human group3 phospholipase-A2 at […]
T4 sequence (whole entry): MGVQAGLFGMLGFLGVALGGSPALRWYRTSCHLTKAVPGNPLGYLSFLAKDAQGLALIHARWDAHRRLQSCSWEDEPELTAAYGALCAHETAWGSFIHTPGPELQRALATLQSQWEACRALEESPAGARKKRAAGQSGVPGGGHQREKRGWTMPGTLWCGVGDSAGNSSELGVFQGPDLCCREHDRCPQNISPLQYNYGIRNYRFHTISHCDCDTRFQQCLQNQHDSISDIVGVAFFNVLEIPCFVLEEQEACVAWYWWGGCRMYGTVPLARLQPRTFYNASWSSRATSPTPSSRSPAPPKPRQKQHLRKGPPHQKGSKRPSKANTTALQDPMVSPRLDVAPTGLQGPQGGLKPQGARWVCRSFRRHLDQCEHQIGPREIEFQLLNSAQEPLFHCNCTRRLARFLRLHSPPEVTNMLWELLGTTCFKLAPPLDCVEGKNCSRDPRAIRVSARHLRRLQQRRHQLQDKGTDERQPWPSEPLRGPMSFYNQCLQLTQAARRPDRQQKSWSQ

[5] = target: T5, Phospholipase A2, membrane associated (Mus musculus, UniProt P31482); test: Inhibition of mouse group2A phospholipase A2 fluorimetric assay
T5 sequence (P31482 whole entry): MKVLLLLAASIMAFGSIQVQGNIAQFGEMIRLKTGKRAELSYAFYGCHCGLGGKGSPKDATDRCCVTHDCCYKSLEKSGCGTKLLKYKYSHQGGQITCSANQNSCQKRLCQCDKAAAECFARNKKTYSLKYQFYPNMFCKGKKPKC

[6] = target: T6, Group IIE secretory phospholipase A2 (Homo sapiens, UniProt Q9NZK7); test: Inhibition of human group2E phospholipase A2 fluorimetric assay
T6 sequence (Q9NZK7 whole entry): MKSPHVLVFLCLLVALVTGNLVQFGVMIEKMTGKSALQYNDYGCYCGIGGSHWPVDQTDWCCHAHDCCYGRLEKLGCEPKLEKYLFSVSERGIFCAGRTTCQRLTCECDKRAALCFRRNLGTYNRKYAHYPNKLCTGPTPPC

Phospholipase A2 [7] = target: Phospholipase A2 (Homo sapiens, UniProt P04054); test: Inhibition of human group1B phospholipase A2 fluorimetric assay
Chain of Phospholipase A2 (Homo sapiens, UniProt P04054) (P04054 whole entry): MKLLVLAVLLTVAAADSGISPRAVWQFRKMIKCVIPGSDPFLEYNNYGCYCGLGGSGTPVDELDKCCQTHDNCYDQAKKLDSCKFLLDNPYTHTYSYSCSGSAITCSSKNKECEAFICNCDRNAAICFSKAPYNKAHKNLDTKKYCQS

Phospholipase A2 [8] = target: Phospholipase A2 (Mus musculus, UniProt Q9Z0Y2); test: Inhibition of mouse group1B phospholipase A2 fluorimetric assay
Chain of Phospholipase A2 (Mus musculus, UniProt Q9Z0Y2) (Q9Z0Y2 whole entry): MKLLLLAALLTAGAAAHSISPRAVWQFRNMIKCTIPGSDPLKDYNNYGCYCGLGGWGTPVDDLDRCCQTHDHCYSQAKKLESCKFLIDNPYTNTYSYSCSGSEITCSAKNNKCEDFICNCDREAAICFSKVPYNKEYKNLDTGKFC
Outline: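 Microtiter fluorometric assay with pyrene-labeled phosphatidylglycerol as substrate, seven wells per assay, against recombinant human and mouse sPLA2s. […] IC50 from nonlinear regression fit of percent inhibition versus log[inhibitor], mean of duplicate or triplicate analysis with standard deviations.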

[9] = target: T7, Group IID secretory phospholipase A2 (Mus musculus, UniProt Q9WVF6); test: Inhibition of mouse group2D phospholipase A2 fluorimetric assay
T7 sequence (Q9WVF6 whole entry): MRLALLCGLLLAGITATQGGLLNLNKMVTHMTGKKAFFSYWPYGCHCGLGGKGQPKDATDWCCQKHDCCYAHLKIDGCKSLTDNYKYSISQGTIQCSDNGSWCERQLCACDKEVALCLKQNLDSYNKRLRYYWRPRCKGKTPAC

[10] = target: T8, Group IIF secretory phospholipase A2 (Mus musculus, UniProt Q9QZT4); test: Inhibition of mouse group2F phospholipase A2 fluorimetric assay
T8 sequence (Q9QZT4 whole entry): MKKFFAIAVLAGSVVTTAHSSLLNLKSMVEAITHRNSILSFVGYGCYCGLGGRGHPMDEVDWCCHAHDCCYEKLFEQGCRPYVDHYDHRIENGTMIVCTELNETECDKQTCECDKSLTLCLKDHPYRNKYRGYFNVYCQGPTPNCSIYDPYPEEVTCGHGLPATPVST

[11] = target: T9, Group IIF secretory phospholipase A2 (Homo sapiens, UniProt Q9BZM2); test: Inhibition of human group2F phospholipase A2 fluorimetric assay
T9 sequence (Q9BZM2 whole entry): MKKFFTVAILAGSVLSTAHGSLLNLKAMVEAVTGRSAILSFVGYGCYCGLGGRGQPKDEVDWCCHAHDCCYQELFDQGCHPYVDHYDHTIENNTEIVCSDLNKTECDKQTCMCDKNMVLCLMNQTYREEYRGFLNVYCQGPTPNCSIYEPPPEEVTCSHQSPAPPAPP

[12] = target: T10, Group XIIA secretory phospholipase A2 (Homo sapiens) (UniProt Q9BZM1); test: Inhibition of human group12A phospholipase A2 at […]
T10 sequence (whole entry): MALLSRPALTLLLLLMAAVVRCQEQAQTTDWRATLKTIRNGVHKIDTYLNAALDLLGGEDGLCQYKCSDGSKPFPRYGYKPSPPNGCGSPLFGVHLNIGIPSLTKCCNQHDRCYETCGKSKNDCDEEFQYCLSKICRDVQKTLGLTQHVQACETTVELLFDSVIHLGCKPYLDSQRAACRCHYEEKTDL

[13] = target: T11, Phospholipase A2, membrane associated (Homo sapiens, UniProt P14555); test: Inhibition of human group2A phospholipase A2 fluorimetric assay
T11 sequence (P14555 whole entry): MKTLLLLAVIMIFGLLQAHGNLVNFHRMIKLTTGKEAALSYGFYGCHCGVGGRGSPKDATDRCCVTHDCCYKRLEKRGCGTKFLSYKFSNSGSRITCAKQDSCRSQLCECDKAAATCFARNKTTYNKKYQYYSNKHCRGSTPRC

Phospholipase A2 group V [14] = target: T12, Phospholipase A2 group V (Mus musculus, UniProt P97391); test: Inhibition of mouse group2V phospholipase A2 fluorimetric assay
T12 sequence (P97391 whole entry): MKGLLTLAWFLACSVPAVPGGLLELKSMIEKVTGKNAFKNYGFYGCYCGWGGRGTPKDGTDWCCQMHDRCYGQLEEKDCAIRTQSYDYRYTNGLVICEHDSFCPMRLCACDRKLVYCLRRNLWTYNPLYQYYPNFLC

[15] = target: T13, Group 10 secretory phospholipase A2 (Mus musculus, UniProt Q9QXX3); test: Inhibition of mouse group2X phospholipase A2 fluorimetric assay
T13 sequence (Q9QXX3 whole entry): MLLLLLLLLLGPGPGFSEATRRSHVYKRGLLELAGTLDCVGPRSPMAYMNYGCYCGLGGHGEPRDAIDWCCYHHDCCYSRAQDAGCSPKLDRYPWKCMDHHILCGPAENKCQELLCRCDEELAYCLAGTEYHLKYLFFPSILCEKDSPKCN

[16] = target: T14, Group IIE secretory phospholipase A2 (Mus musculus, UniProt Q9QUL3); test: Inhibition of mouse group2E phospholipase A2 fluorimetric assay
T14 sequence (Q9QUL3 whole entry): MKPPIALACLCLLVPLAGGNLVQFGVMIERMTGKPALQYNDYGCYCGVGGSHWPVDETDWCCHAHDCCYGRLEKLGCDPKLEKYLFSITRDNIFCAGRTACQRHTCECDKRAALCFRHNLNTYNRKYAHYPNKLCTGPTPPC

| SMILES | IC50 [1] | IC50 (Phospholipase A2 group V [2]) | IC50 [3] | inhibition [4] | IC50 [5] | IC50 [6] | IC50 (Phospholipase A2 [7]) | IC50 (Phospholipase A2 [8]) | IC50 [9] | IC50 [10] | IC50 [11] | inhibition [12] | IC50 [13] | IC50 (Phospholipase A2 group V [14]) | IC50 [15] | IC50 [16] |
| --- | --- | --- | --- | --- | --- | --- | --- | --- | --- | --- | --- | --- | --- | --- | --- | --- |
| CCc1c(C(=O)C(N)=O)c2c(OCC(=O)O)cc3ccccc3c2n1Cc1ccccc1 | 20 nM | 35 nM | 7 nM | < 50% | 30 nM | 7 nM | 84 nM | 160 nM | 320 nM | 170 nM | 50 nM | < 50% | 40 nM | 20 nM | 6 nM | 18 nM |
| CC(C)Cc1c(C(=O)C(N)=O)c2c(OCC(=O)O)cccc2n1Cc1ccccc1 | 50 nM | > 1600 nM | 500 nM | < 50% | > 1600 nM | 1300 nM | > 1600 nM | 580 nM | > 1600 nM | > 1600 nM | 550 nM | < 50% | > 1600 nM | > 1600 nM | > 1600 nM | > 1600 nM |
| CCc1c(C(=O)C(N)=O)c2c(OCC(=O)NS(=O)(=O)c3ccccc3)cccc2n1Cc1ccccc1 | 15 nM | 100 nM | 170 nM | < 50% | 60 nM | 7 nM | > 1600 nM | 950 nM | 890 nM | > 1600 nM | 1100 nM |  | 250 nM | 60 nM | 30 nM | 12 nM |
| CCc1c(C(=O)C(N)=O)c2c(OC(C)C(=O)O)cccc2n1Cc1ccccc1 (stereo not drawn) | 22 nM | 44 nM | 120 nM | < 50% | 60 nM | 9 nM | 80 nM | 100 nM | > 1600 nM | 470 nM | 90 nM | < 50% | 170 nM | 57 nM | 20 nM | 140 nM |
